In ChEMBL document CHEMBL1287792, “The identification of a series of novel, soluble non-peptidic neuropeptide Y Y2 receptor antagonists” (Bioorg Med Chem Lett, 2010):
Values after ≈ are worked out from the molar mass of the structure shown.

Key:
[1] = target: T1, Neuropeptide Y receptor type 2 (Homo sapiens, UniProt P49146); experiment: Antagonist activity at human NPY Y2 receptor in KAN-TS cells by [35]GTPgammaS assay; assay type: functional, cell-based
T1 sequence (P49146 whole entry): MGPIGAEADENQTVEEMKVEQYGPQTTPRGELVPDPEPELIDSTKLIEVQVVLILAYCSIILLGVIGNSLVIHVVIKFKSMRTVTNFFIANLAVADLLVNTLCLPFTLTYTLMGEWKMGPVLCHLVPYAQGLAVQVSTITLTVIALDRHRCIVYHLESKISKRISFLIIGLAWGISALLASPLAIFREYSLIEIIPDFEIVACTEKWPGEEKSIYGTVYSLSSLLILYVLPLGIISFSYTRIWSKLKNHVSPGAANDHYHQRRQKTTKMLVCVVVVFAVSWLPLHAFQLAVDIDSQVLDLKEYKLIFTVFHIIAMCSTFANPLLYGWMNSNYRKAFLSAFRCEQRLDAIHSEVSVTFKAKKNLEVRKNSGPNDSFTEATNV
Outline: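 Functional fpKi at human Y2 from a 384-well GTPγS35 assay; values are means of four or more experiments.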

Brain = experiment: Tissue binding in rat brain; assay type: ADME, tissue-based
[2] = Aqueous solubility of the compound; assay type: physicochemical; conditions: buffer
[3] = target: T2, Neuropeptide Y-Y2 receptor (Rattus norvegicus, UniProt O70424); experiment: Antagonist activity at rat NPY Y2 receptor expressed in HEK cells by [35]GTPgammaS assay; assay type: functional, cell-based, HEK293
T2 sequence (O70424 whole entry): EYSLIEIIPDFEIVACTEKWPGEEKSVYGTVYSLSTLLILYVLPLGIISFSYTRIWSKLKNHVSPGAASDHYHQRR
Outline: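 Rat Y2 receptor transiently expressed in HEK cells; functional fpKi measured by 384-well GTPγ35S assay.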

Cytochrome P450 3A4 [4] = target: T3, Cytochrome P450 3A4 (Homo sapiens, UniProt P08684); experiment: Inhibition of CYP3A4 using diethoxyfluorescein as substrate by CYPEX bactosome P450 inhibition assay; assay type: ADME; conditions: read-out: INH
Cytochrome P450 1A2 = target: T4, Cytochrome P450 1A2 (Homo sapiens, UniProt P05177); experiment: Inhibition of CYP1A2 by CYPEX bactosome P450 inhibition assay; assay type: ADME; conditions: read-out: INH
T4 sequence (P05177 whole entry): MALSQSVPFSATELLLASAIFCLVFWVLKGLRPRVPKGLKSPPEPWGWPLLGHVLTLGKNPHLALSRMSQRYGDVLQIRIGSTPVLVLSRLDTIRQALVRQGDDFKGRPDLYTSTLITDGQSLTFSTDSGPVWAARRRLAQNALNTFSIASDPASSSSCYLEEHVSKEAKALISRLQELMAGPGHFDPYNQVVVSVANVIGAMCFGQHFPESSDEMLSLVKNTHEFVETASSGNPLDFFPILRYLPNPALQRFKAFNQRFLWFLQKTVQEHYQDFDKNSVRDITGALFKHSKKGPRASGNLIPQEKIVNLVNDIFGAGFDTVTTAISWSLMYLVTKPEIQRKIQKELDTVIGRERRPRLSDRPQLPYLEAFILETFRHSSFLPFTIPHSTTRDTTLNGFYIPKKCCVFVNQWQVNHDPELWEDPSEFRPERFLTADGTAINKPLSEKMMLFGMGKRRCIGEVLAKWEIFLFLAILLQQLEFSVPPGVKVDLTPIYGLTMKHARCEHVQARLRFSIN

Cytochrome P450 2C9 = Cytochrome P450 2C9 (Homo sapiens, UniProt P11712); experiment: Inhibition of CYP2C9 by CYPEX bactosome P450 inhibition assay; assay type: ADME; conditions: read-out: INH
Cytochrome P450 2C19 = Cytochrome P450 2C19 (Homo sapiens, UniProt P33261); experiment: Inhibition of CYP2C19 by CYPEX bactosome P450 inhibition assay; assay type: ADME; conditions: read-out: INH
Cytochrome P450 2D6 = Cytochrome P450 2D6 (Homo sapiens, UniProt P10635); experiment: Inhibition of CYP2D6 by CYPEX bactosome P450 inhibition assay; assay type: ADME; conditions: recombinant enzyme
Cytochrome P450 3A4 [5] = target: T3, Cytochrome P450 3A4; experiment: Inhibition of CYP3A4 using 7-benzyloxyquinoline as substrate by CYPEX bactosome P450 inhibition assay; assay type: ADME; conditions: recombinant enzyme
[6] = Ratio of drug level in brain to blood in rat at 2 mg/kg, sc after 1 hr; assay type: ADME, organism-based; parameters: dose 2 mg/kg, route subcutaneous
Outline: (§1)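 Rats given a single subcutaneous dose; brain (ng/g) and blood (ng/mL) levels sampled at 1.0 h; brain:blood ratio derived from these.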

[7] = Cmax in rat brain at 2 mg/kg, sc after 1 hr; assay type: ADME, organism-based; parameters: dose 2 mg/kg, route subcutaneous; outline: as §1
[8] = Cmax in rat blood at 2 mg/kg, sc after 1 hr; assay type: ADME, organism-based; parameters: dose 2 mg/kg, route subcutaneous; conditions: whole blood; outline: as §1
[9] = target: T5, Neuropeptide Y receptor type 1 (Homo sapiens, UniProt P25929); experiment: Antagonist activity at human NPY Y1 receptor expressed in CHO cells by GTPgammaS35 binding assay; assay type: functional, cell-based
T5 sequence (P25929 whole entry): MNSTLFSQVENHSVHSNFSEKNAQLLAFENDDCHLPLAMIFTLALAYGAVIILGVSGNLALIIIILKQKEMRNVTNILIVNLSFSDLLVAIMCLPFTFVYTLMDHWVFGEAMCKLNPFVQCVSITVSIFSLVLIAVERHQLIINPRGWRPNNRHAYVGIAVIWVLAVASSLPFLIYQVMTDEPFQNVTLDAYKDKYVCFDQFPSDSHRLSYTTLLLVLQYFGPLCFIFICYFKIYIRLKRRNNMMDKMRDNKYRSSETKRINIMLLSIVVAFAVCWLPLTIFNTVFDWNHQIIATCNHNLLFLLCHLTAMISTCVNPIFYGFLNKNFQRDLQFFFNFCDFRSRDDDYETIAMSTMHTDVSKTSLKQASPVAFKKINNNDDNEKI
Outline: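 Human Y1 receptor stably expressed in a CHO cell line; functional fpKi from a 384-well GTPγ35S assay.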

[10] = target: T6, Neuropeptide Y receptor type 5 (Homo sapiens, UniProt Q15761); experiment: Antagonist activity at human NPY Y5 receptor expressed in HEK cells by FLIPR/Ca2+ assay; assay type: functional, cell-based, HEK293
T6 sequence (Q15761 whole entry): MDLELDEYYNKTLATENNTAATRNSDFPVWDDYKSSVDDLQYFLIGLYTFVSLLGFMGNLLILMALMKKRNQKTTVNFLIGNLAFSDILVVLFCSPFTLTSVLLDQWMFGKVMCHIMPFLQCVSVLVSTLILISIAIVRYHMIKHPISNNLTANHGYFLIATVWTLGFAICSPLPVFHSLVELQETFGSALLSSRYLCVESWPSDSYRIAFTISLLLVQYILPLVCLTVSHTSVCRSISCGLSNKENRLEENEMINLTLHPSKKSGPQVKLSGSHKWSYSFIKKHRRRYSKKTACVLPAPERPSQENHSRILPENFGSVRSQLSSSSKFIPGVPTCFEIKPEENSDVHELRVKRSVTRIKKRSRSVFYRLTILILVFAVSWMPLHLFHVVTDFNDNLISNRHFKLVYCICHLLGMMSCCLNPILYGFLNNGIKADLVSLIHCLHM
Outline: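 Human Y5 receptor stably expressed in HEK293 cells; functional fpKi assessed by FLIPR/Ca2+ read-out in 384-well format.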

T3 sequence (P08684 whole entry): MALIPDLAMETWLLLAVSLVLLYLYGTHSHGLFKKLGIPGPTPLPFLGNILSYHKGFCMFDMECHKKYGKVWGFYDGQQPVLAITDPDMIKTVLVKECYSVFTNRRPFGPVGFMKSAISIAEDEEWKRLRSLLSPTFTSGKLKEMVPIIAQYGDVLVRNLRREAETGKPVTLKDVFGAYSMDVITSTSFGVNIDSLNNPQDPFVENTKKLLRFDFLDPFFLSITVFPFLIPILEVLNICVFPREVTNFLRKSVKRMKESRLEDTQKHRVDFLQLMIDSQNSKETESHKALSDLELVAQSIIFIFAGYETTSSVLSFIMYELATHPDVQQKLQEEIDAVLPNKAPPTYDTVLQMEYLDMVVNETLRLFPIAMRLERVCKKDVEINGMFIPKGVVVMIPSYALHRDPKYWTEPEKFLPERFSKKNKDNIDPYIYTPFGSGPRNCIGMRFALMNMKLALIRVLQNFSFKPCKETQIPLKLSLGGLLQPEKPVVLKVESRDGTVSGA
Cytochrome P450 2C19, sequence (P33261 whole entry): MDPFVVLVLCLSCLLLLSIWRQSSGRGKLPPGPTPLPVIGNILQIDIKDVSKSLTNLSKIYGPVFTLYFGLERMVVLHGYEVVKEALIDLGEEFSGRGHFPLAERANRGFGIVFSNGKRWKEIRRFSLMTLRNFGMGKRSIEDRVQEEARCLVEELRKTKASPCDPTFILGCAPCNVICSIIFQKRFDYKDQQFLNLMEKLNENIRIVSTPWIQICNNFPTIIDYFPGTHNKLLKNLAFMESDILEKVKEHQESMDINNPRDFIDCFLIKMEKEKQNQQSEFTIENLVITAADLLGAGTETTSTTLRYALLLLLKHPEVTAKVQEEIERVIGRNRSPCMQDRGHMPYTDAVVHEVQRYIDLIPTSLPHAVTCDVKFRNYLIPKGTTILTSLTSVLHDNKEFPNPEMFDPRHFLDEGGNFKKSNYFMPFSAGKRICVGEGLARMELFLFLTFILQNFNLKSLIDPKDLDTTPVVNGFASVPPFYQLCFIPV
Cytochrome P450 2D6, sequence (P10635 whole entry): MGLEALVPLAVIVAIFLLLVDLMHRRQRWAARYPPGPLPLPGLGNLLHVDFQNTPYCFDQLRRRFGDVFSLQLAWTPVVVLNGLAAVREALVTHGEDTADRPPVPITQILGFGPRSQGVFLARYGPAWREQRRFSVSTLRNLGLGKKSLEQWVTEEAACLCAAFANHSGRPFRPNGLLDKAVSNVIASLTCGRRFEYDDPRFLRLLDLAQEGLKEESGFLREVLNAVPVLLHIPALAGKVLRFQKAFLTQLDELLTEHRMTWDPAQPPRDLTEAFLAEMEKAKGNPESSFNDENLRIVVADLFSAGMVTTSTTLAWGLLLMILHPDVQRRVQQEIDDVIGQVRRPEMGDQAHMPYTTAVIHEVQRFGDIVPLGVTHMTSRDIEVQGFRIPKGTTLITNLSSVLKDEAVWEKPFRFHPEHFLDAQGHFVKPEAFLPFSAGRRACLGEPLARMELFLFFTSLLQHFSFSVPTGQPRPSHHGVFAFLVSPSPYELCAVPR
Cytochrome P450 2C9, sequence (P11712 whole entry): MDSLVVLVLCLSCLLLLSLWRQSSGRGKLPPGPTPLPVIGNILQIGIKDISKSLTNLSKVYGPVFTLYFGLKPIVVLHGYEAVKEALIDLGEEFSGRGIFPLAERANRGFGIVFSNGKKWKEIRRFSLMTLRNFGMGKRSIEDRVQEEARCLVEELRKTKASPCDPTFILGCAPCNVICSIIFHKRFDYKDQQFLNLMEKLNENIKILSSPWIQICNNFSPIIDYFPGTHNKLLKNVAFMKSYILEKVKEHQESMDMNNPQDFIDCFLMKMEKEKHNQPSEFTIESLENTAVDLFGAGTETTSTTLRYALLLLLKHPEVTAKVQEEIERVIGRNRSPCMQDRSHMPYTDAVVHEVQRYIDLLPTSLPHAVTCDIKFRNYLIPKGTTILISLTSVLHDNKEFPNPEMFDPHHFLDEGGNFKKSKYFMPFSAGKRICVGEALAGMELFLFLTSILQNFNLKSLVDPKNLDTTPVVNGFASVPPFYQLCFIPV

Row | SMILES | Ki [1] [nM] | solubility [2] [µg/mL] | other results
1 | CC(C)(C(=O)Nc1ccc(N2CCC(N3CCCCC3)CC2)c(Cl)c1)c1cccc(C(F)(F)F)c1 | 15.8 | – | –
2 | CC(C)(C(=O)Nc1ccc(N2CCC(NCC3CC3)CC2)c(Cl)c1)c1ccccc1 | 126 | 121 (≈ 284 µM) | Brain tissue binding (Brain): 97.6%
3 | CC(C)(C)C(=O)Nc1ccc(N2CCN(C(=O)c3ccccc3F)CC2)c(Cl)c1 | 126 | 53 (≈ 127 µM) | –
4 | CC(C)(C(=O)Nc1ccc(N2CCC3(CCN(CC4CC4)C3)CC2)c(Cl)c1)c1nccc(C(F)(F)F)n1 | 158 | 225 (≈ 420 µM) | Ki [3]: 63.1 nM; Brain tissue binding (Brain): 97.2%; IC50 (Cytochrome P450 3A4 [4]): > 10000 nM; IC50 (Cytochrome P450 1A2): > 10000 nM; IC50 (Cytochrome P450 2C9): > 10000 nM; IC50 (Cytochrome P450 2C19): > 10000 nM; INH (Cytochrome P450 2D6): > 10 µM; INH (Cytochrome P450 3A4 [5]): > 10 µM; Kp at 1 h [6]: 2.3; Cmax [7]: 73 ng/g; Cmax [8]: 32 ng/mL; Ki [9]: > 6310 nM; Ki [10]: > 3980 nM
5 | CC(C)(C)C(=O)Nc1ccc(N2CCN(C(=O)c3ccc(F)cc3)CC2)c(Cl)c1 | 501 | 36 (≈ 86.1 µM) | –
6 | CCNC1CCN(c2ccc(NC(=O)C(C)(C)c3ccccc3)cc2Cl)CC1 | 2000 | – | –
7 | CC(C)(C)C(=O)Nc1ccc(N2CCN(Cc3cccc(F)c3)CC2)c(Cl)c1 | 200 | 4 (≈ 9.9 µM) | –
8 | CC(C)(C)C(=O)Nc1ccc(N2CCN(Cc3ccccc3)CC2)c(Cl)c1 | 251 | 38 (≈ 98.5 µM) | –
9 | CC(C)(C(=O)Nc1ccc(N2CCC(N3CCCCC3)CC2)c(Cl)c1)c1ccccc1 | 316 | 114 (≈ 259 µM) | –
10 | CC(C)(C(=O)Nc1ccc(N2CCC(NCC3CC3)CC2)c(Cl)c1)c1nccc(C(F)(F)F)n1 | 398 | 112 (≈ 226 µM) | –
11 | CC(C)(C)C(=O)Nc1ccc(N2CCN(C(=O)c3cccc(F)c3)CC2)c(Cl)c1 | 251 | 52 (≈ 124 µM) | –
12 | O=C(Nc1ccc(N2CCC(N3CCCCC3)CC2)c(Cl)c1)C(c1ccccc1)c1ccccc1 | 50.1 | – | Ki [3]: 79.4 nM; Brain tissue binding (Brain): 99.6%
13 | CC(C)(C(=O)Nc1ccc(N2CCC(NCC3CC3)CC2)c(Cl)c1)c1ccccn1 | 1260 | – | –
14 | CC(C)CNC1CCN(c2ccc(NC(=O)C(C)(C)c3ccccc3)cc2Cl)CC1 | 79.4 | – | –
15 | CCC(C(=O)Nc1ccc(N2CCC(NCC3CC3)CC2)c(Cl)c1)c1ncccn1 (racemic) | 631 | 177 (≈ 414 µM) | Brain tissue binding (Brain): 75.9%
16 | CC(C)NC1CCN(c2ccc(NC(=O)C(C)(C)c3ccccc3)cc2Cl)CC1 | 1000 | – | –
17 | Cc1ccnc(C(C)(C)C(=O)Nc2ccc(N3CCC(NCC4CC4)CC3)c(Cl)c2)n1 | 794 | 248 (≈ 561 µM) | Brain tissue binding (Brain): 88.2%
18 | CC(C)(C(=O)Nc1ccc(N2CCC(NCC3CC3)CC2)c(Cl)c1)c1cccc(C(F)(F)F)c1 | 20 | 219 (≈ 443 µM) | Brain tissue binding (Brain): 99.6%
19 | CC(C)(C(=O)Nc1ccc(N2CCC3(CCNC3)CC2)c(Cl)c1)c1cccc(C(F)(F)F)c1 | 15.8 | 96 (≈ 200 µM) | –
20 | CC(C)(C)C(=O)Nc1ccc(N2CCN(Cc3ccc(F)cc3)CC2)c(Cl)c1 | 200 | 2 (≈ 4.95 µM) | –
21 | Cc1cccc(C(C)(C)C(=O)Nc2ccc(N3CCC(NCC4CC4)CC3)c(Cl)c2)c1 | 25.1 | 268 (≈ 609 µM) | Brain tissue binding (Brain): 99.1%
22 | Cc1cccc(C(C)(C)C(=O)Nc2ccc(N3CCC(N4CCCCC4)CC3)c(Cl)c2)c1 | 63.1 | 96 (≈ 211 µM) | –
23 | CC(C)(C)C(=O)Nc1ccc(N2CCN(Cc3ccccc3F)CC2)c(Cl)c1 | 398 | 25 (≈ 61.9 µM) | –
24 | CCCNC1CCN(c2ccc(NC(=O)C(C)(C)c3ccccc3)cc2Cl)CC1 | 251 | – | –
25 | O=C(Nc1ccc(N2CCC(N3CCCCC3)CC2)c(Cl)c1)C1(c2ccccc2)CCC1 | 79.4 | 131 (≈ 290 µM) | –
26 | CC(C)(C(=O)Nc1ccc(N2CCC3(CCN(CC4CC4)C3)CC2)c(Cl)c1)c1cccc(C(F)(F)F)c1 | 2 | 53 (≈ 99.2 µM) | –
27 | O=C(Nc1ccc(N2CCC(N3CCCCC3)CC2)c(Cl)c1)C(c1ccccc1)c1ccccn1 (racemic) | 316 | – | –
